Assay results from ChEMBL document CHEMBL4145606, “Microcystins Containing Doubly Homologated Tyrosine Residues from a Microcystis aeruginosa Bloom: Structures and Cytotoxicity” (J Nat Prod, 2018).
Starred links: 1 amine or outer side, 2 acyl side, 3 side chain; linkers in the order of their positions; H or OH if unused. Positions of bridges follow the written chain, without caps; N, C: chain ends. Non-standard residues stand in square brackets, D forms with d. Residues, ends and D or L forms follow the SMILES beside them. Adda = CO[C@@H](Cc1ccccc1)[C@@H](C)/C=C(C)/C=C/[C@H](N[*:1])[C@H](C)C(=O)[*:2]; dAsp(3S-Me) = C[C@H](C(=O)[*:3])[C@@H](N[*:1])C(=O)[*:2]; d(γGlu) = O=C(O)[C@@H](CCC(=O)[*:2])N[*:1]; NMeDha = C=C(NC)C(=O)O

What was measured:
A549 = experiment: Cytotoxicity against human A549 cells assessed as reduction in cell viability after 72 hrs by MTT assay; type: functional, cell-based
How it was run: (§1)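 Cells seeded in 96-well plates and incubated overnight at 37 °C. Treated with a range of concentrations (∼35 to 0.1 μM) for ∼72 h at 37 °C. Viability read by MTT assay. EC50 estimated from the dose-response curves.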

HCT-116 = experiment: Cytotoxicity against human HCT116 cells assessed as reduction in cell viability after 72 hrs by MTT assay; type: functional, cell-based; how it was run: as §1

SMILES	EC50 (A549) [µM]	EC50 (HCT-116) [µM]	Activity (A549)	Activity (HCT-116)
C=C1C(=O)N[C@H](C)C(=O)N[C@@H](CCCc2ccc(O)cc2)C(=O)N[C@@H](C(=O)O)[C@H](C)C(=O)N[C@@H](CCCNC(=N)N)C(=O)N[C@@H](/C=C/C(C)=C/[C@H](C)[C@H](Cc2ccccc2)OC)[C@H](C)C(=O)N[C@@H](C(=O)O)CCC(=O)N1C	18	> 35	–	–
C=C1C(=O)N[C@H](C)C(=O)N[C@@H](CC(C)C)C(=O)N[C@@H](C(=O)O)[C@H](C)C(=O)N[C@@H](CCCNC(=N)N)C(=O)N[C@@H](/C=C/C(C)=C/[C@H](C)[C@H](Cc2ccccc2)OC)[C@H](C)C(=O)N[C@@H](C(=O)O)CCC(=O)N1C [MICROCYSTIN-LR] (R[Adda][d(γGlu)][NMeDha][dA]L[dAsp(3S-Me)]-OH; lactam N-7)	> 35	35	–	–
C=C1C(=O)N[C@H](CC(C)C)C(=O)N[C@@H](CC(C)C)C(=O)N[C@@H](C(=O)O)[C@H](C)C(=O)N[C@@H](Cc2ccc(O)cc2)C(=O)N[C@@H](/C=C/C(C)=C/[C@H](C)[C@H](Cc2ccccc2)OC)[C@H](C)C(=O)N[C@@H](C(=O)O)CCC(=O)N1C (Y[Adda][d(γGlu)][NMeDha][dL]L[dAsp(3S-Me)]-OH; lactam N-7)	1.3	11	Dose-dependent effect	Dose-dependent effect
C=C1C(=O)N[C@H](C)C(=O)N[C@@H](CCc2ccc(O)cc2)C(=O)N[C@@H](C(=O)O)[C@H](C)C(=O)N[C@@H](CCCc2ccc(O)cc2)C(=O)N[C@@H](/C=C/C(C)=C/[C@H](C)[C@H](Cc2ccccc2)OC)[C@H](C)C(=O)N[C@@H](C(=O)O)CCC(=O)N1C	0.36	3.3	Dose-dependent effect	Dose-dependent effect
